According to ChEMBL document CHEMBL3745601 (Medchemcomm, 2015):

Experiments:
Adenosine receptor A2a [1] = biological target: T1, Adenosine receptor A2a (Homo sapiens, UniProt P29274); assay: Displacement of [3H]2-[p(2-carboxyethyl)phenyl-ethylamino]-5'-N-ethylcarboxamido-adenosine from human adenosine A2A receptor stably expressed in HEK293 cell membrane by radioligand binding assay; format: cell membranes
Adenosine receptor A3 [2] = biological target: T2, Adenosine receptor A3 (Homo sapiens, UniProt P0DMS8); assay: Displacement of [125I]N6-(4-amino-3-iodobenzyl)adenosine-5'-N-methyl-uronamide from human adenosine A3 receptor stably expressed in CHO cell membrane by radioligand binding assay; format: cell membranes
T2 sequence (P0DMS8 whole entry): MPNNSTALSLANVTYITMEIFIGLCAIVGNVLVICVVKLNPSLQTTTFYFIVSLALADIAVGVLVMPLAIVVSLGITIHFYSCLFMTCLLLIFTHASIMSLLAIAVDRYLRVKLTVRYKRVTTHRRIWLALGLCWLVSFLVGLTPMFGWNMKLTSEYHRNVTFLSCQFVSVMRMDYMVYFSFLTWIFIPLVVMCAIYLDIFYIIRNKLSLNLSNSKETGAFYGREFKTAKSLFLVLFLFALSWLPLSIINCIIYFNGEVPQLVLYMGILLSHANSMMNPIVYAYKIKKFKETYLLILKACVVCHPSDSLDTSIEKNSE

[3] = biological target: T3, Adenosine receptor A1 (Homo sapiens) (UniProt P30542); assay: Displacement of [3H]N6-R-phenylisopropyladenosine from human adenosine A1 receptor stably expressed in CHO cell membrane at 10 uM by radioligand binding assay; format: cell membranes
T3 sequence (whole entry): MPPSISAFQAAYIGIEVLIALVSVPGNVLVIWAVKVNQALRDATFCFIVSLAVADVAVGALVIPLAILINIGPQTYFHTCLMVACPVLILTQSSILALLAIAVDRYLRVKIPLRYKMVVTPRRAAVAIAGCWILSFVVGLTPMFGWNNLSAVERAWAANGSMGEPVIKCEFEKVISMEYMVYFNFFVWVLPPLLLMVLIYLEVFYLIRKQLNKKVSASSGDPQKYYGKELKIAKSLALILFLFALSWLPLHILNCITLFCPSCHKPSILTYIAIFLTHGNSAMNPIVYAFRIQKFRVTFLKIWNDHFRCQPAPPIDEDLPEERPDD

Adenosine receptor A2a [4] = biological target: T1, Adenosine receptor A2a; assay: Displacement of [3H]2-[p(2-carboxyethyl)phenyl-ethylamino]-5'-N-ethylcarboxamido-adenosine from human adenosine A2A receptor stably expressed in HEK293 cell membrane at 10 uM by radioligand binding assay; format: cell membranes
Mus musculus [5] = assay: Antineuropathic pain activity in mouse chronic constriction injury model of neuropathic pain assessed as reversal of reduction in paw withdrawal threshold of ipsilateral hind paw at 3 umol/kg, po dosed on day 7 after sciatic nerve ligation and measured at 1 hrs; format: functional
Summary of the method: (§1)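 Paw withdrawal threshold (g) measured at 1 h or 3 h after treatment, at day 7 (D7/BL) and at D0. % effect = [PWT at post-treatment time − PWT at D7/BL] / [PWT at D0 − PWT at D7/BL] × 100. Significance set at P<0.05. Procedures otherwise follow earlier work under IASP/NIH animal welfare guidelines.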

Mus musculus [6] = assay: Induction of mechano-allodynia in mouse chronic constriction injury model of neuropathic pain assessed as paw withdrawal threshold on contralateral side at 3 umol/kg, po; format: organism-based; details: in vivo
Mus musculus [7] = assay: Antineuropathic pain activity in mouse chronic constriction injury model of neuropathic pain assessed as reversal of reduction in paw withdrawal threshold of ipsilateral hind paw at 3 umol/kg, po dosed on day 7 after sciatic nerve ligation and measured at 3 hrs; format: functional; design: scale not given: the % may be the effect or the level left; summary of the method: as §1
Mus musculus [8] = assay: Antineuropathic pain activity in mouse chronic constriction injury model of neuropathic pain assessed as reversal of reduction in paw withdrawal threshold of ipsilateral hind paw at 1 umol/kg, po dosed on day 7 after sciatic nerve ligation and measured at 1 and 3 hrs; format: functional; summary of the method: as §1
[9] = biological target: Histamine H2 receptor (Homo sapiens) (UniProt P25021); assay: Displacement of [3H]tiotidine from H2 histamine receptor (unknown origin) expressed in cells at 10 uM incubated for […] by scintillation counting method; format: cell-based
PC-12 = assay: Displacement of [3H]DTG from rat sigma 2 receptor in PC12 cells incubated for 2 hrs by liquid scintillation counting method; format: cell-based; details: dose or concentration not given here
[10] = biological target: Translocator protein (Rattus norvegicus) (UniProt P16257); assay: Displacement of [3H]flunitrazepam from rat brain benzodiazepine receptor TSPO incubated for […] by liquid scintillation counting method
Adenosine receptor A3 [11] = biological target: T4, Adenosine receptor A3 (Mus musculus, UniProt Q61618); assay: Displacement of [125I]N6-(4-amino-3-iodobenzyl)adenosine-5'-N-methyl-uronamide from mouse adenosine A3 receptor stably expressed in CHO cell membrane by radioligand binding assay; format: cell membranes
T4 sequence (Q61618 whole entry): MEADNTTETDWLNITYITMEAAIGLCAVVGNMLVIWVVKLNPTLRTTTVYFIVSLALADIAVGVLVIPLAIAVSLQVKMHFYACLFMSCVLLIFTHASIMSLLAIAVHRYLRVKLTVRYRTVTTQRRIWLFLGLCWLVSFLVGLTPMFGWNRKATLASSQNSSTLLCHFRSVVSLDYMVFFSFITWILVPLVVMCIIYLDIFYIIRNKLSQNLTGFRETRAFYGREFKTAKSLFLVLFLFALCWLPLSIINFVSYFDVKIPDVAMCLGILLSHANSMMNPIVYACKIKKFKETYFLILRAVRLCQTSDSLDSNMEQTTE

Homo sapiens = species on record: Homo sapiens; assay: Selectivity ratio for human A3 adenosine receptor to human A2A adenosine receptor

T1 sequence (P29274 whole entry): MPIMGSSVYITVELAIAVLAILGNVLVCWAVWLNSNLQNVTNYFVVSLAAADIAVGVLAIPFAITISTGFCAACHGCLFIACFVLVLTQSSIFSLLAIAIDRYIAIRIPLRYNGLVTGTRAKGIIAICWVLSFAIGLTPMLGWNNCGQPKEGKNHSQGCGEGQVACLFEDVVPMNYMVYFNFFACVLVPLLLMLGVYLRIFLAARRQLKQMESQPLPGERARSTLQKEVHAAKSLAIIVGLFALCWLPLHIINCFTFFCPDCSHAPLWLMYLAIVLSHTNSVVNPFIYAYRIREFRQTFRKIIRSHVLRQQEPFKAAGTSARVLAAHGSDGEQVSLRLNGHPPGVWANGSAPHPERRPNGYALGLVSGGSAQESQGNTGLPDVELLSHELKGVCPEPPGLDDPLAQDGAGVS
Translocator protein (Rattus norvegicus), sequence (P16257 whole entry, looked up): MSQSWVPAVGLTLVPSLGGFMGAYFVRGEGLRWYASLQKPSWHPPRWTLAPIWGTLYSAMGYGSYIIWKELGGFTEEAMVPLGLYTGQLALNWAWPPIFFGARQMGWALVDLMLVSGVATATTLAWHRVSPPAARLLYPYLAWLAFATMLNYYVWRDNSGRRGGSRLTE
Histamine H2 receptor (Homo sapiens), sequence (P25021 whole entry): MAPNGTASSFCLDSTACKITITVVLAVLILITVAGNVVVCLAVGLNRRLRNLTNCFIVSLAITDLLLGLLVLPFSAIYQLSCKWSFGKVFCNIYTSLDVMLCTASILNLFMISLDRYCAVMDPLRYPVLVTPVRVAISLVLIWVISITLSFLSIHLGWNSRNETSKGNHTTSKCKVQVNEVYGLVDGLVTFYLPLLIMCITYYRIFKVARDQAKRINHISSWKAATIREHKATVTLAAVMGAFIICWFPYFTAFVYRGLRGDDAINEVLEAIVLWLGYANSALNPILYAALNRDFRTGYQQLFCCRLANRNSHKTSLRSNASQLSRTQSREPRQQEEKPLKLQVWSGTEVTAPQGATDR

Compound	Ki (Adenosine receptor A3 [2]) [nM]	inhibition [3] [%]	inhibition (Adenosine receptor A2a [4]) [%]	Emax at 3 µmol/kg (Mus musculus [5]) [%]	Activity (Mus musculus [6])	Activity (Mus musculus [7]) [%]	also measured
CNC(=O)[C@@]12C[C@@H]1[C@@H](n1cnc3c(NC4CCC4)nc(I)nc31)[C@H](O)[C@@H]2O	1.53	–	–	–	–	–	Ki (Adenosine receptor A2a [1]): > 10000 nM
CCNc1nc(-n2cc(-c3ccc(Cl)s3)nn2)nc2c1ncn2[C@H]1[C@H](O)[C@H](O)[C@]2(C(=O)NC)C[C@H]12	1.22	–	32	84.9	Non-toxic	17.9	–
CNC(=O)[C@@]12C[C@@H]1[C@@H](n1cnc3c(NCc4cccc(Cl)c4)nc(-n4cc(-c5ccc(Cl)s5)nn4)nc31)[C@H](O)[C@@H]2O	9.02	–	–	94.7	Non-toxic	91	inhibition in vivo at 1 µmol/kg (Mus musculus [8]): 70%
CCNc1nc(I)nc2c1ncn2[C@H]1[C@H](O)[C@H](O)[C@]2(C(=O)NC)C[C@H]12	1.22	–	11	–	–	–	–
CNC(=O)[C@@]12C[C@@H]1[C@@H](n1cnc3c(NC)nc(-n4cc(-c5ccc(Cl)s5)nn4)nc31)[C@H](O)[C@@H]2O	0.73	27	34	66.8	Non-toxic	8.4	inhibition [10]: 54%; inhibition (PC-12): 62%
CNC(=O)[C@@]12C[C@@H]1[C@@H](n1cnc3c(NCCc4ccccc4)nc(-n4cc(-c5ccc(Cl)s5)nn4)nc31)[C@H](O)[C@@H]2O	6.66	58	–	94.1	Non-toxic	82.9	–
CNC(=O)[C@@]12C[C@@H]1[C@@H](n1cnc3c(NC)nc(-n4cc(-c5cc6ccccc6o5)nn4)nc31)[C@H](O)[C@@H]2O	1.25	12	40	74	Non-toxic	22.3	–
CNC(=O)[C@@]12C[C@@H]1[C@@H](n1cnc3c(NC)nc(-n4cc(-c5ncccn5)nn4)nc31)[C@H](O)[C@@H]2O	3.48	14	27	92.7	Non-toxic	36.2	Ki (Adenosine receptor A3 [11]): 334 nM
CNC(=O)[C@@]12C[C@@H]1[C@@H](n1cnc3c(NC)nc(-n4cc(-c5ccccn5)nn4)nc31)[C@H](O)[C@@H]2O	1.84	29	26	60.9	Non-toxic	21.1	–
CNC(=O)[C@@]12C[C@@H]1[C@@H](n1cnc3c(NC)nc(-n4cc(-c5cnn(C)c5)nn4)nc31)[C@H](O)[C@@H]2O	2.16	2	1	82.5	Non-toxic	19.1	–
CNC(=O)[C@@]12C[C@@H]1[C@@H](n1cnc3c(NC4CCC4)nc(-n4cc(-c5ccc(Cl)s5)nn4)nc31)[C@H](O)[C@@H]2O	7.05	–	–	90.7	Non-toxic	85.2	–
CNC(=O)[C@@]12C[C@@H]1[C@@H](n1cnc3c(NC)nc(-n4cc(-c5cnccn5)nn4)nc31)[C@H](O)[C@@H]2O	2.21	25	8	76.6	Non-toxic	26.6	–
CNC(=O)[C@@]12CC1[C@@H](n1cnc3c(NC)nc(C#Cc4ccccc4)nc31)[C@H](O)[C@@H]2O (single isomer, unassigned)	–	–	–	–	–	–	Selectivity ratio (Homo sapiens): > 3000

The next lines start with results.

Ki (Adenosine receptor A3 [2]) [nM]	inhibition [3] [%]	inhibition (Adenosine receptor A2a [4]) [%]	Compound	Emax at 3 µmol/kg (Mus musculus [5]) [%]	Activity (Mus musculus [6])	Activity (Mus musculus [7]) [%]	also measured
0.91	68	42	CNC(=O)[C@@]12C[C@@H]1[C@@H](n1cnc3c(NCCc4ccccc4)nc(I)nc31)[C@H](O)[C@@H]2O	–	–	–	–
0.95	–	31	CNC(=O)[C@@]12C[C@@H]1[C@@H](n1cnc3c(NC)nc(-n4cc(-c5ccccc5Cl)nn4)nc31)[C@H](O)[C@@H]2O	69.1	Non-toxic	7.9	–
0.54	–	1	CNC(=O)[C@@]12C[C@@H]1[C@@H](n1cnc3c(NC)nc(N=[N+]=[N-])nc31)[C@H](O)[C@@H]2O	–	–	–	–
0.96	–	35	CNC(=O)[C@@]12C[C@@H]1[C@@H](n1cnc3c(NC)nc(-n4cc(-c5ccccc5)nn4)nc31)[C@H](O)[C@@H]2O	77.4	Non-toxic	27.5	–
0.85	93	–	CNC(=O)[C@@]12C[C@@H]1[C@@H](n1cnc3c(NCCc4ccccc4)nc(N=[N+]=[N-])nc31)[C@H](O)[C@@H]2O	–	–	–	Ki (Adenosine receptor A2a [1]): 1110 nM
0.85	–	46	CNC(=O)[C@@]12C[C@@H]1[C@@H](n1cnc3c(NC4CCC4)nc(N=[N+]=[N-])nc31)[C@H](O)[C@@H]2O	–	–	–	–
1.08	–	–	CNC(=O)[C@@]12C[C@@H]1[C@@H](n1cnc3c(NCc4cccc(Cl)c4)nc(N=[N+]=[N-])nc31)[C@H](O)[C@@H]2O	–	–	–	Ki (Adenosine receptor A2a [1]): 2770 nM
0.96	–	51	CNC(=O)[C@@]12C[C@@H]1[C@@H](n1cnc3c(NC)nc(-n4cc(-c5ccco5)nn4)nc31)[C@H](O)[C@@H]2O	65.3	Non-toxic	21.1	inhibition [9]: 50%; inhibition (PC-12): 50%
0.69	–	11	CCNc1nc(N=[N+]=[N-])nc2c1ncn2[C@H]1[C@H](O)[C@H](O)[C@]2(C(=O)NC)C[C@H]12	–	–	–	–
0.58	–	7	CNC(=O)[C@@]12C[C@@H]1[C@@H](n1cnc3c(NC)nc(-n4cc(-c5ccc(Br)s5)nn4)nc31)[C@H](O)[C@@H]2O	69.1	Non-toxic	13.5	–
1.06	–	39	CNC(=O)[C@@]12C[C@@H]1[C@@H](n1cnc3c(NC)nc(-n4cc(-c5ccc(F)c(F)c5)nn4)nc31)[C@H](O)[C@@H]2O	75.2	Non-toxic	27	–
